# In the library only some 1.7% were active in any assay of this set; here they are far more common.
# IDE cell inh: human IDE inhibitors in live cells, primary screen, fluorescence polarization, HEK cells, FAbetaB substrate. Insulin-degrading enzyme (Homo sapiens), P14735. FAbetaB cleavage. inhibition, % at 5.59 µM. 320,000 compounds, 0.41% hits. AID 434962, 2010;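 active means percent inhibition above the average of all tested compounds plus 3 SD, set per screening campaign, cut at about 16% in these data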;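 further: IDE supplied by intact live HEK cells; FP after avidin binding of uncleaved biotin substrate so inhibition keeps polarization high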
# Rpn11 block: Rpn11 (PSMD14) deubiquitinase inhibitors, primary screen, biochemical, fluorescence polarization, uHTS | human 26S proteasome, Ub4-pepOG fluorescence polarization; 20S core pre-blocked with epoxomicin | inhibition, % at 20 µM | 360,000 compounds, 0.59% hits | AID 588493, 2011;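 active means inhibition at 20 µM, scaled to each plate's controls, above about 33%, limit read from the data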
# TPT1 inh: Candida albicans TPT1 enzyme inhibitors, primary screen, biochemical, fluorescence polarization. AID 1962, 2009. tRNA 2'-phosphotransferase TPT1 (Candida albicans SC5314). 300,000 compounds, 0.81% hits. inhibition, % at 5 µM. recombinant caTPT1, FP RNA substrate dephosphorylation;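 active means inhibition above the mean of all tested compounds plus 3 SD, set per screening campaign, cut at about 24% in these data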
# IDE cell activ: human IDE activators in live cells, primary screen, fluorescence polarization, HEK cells, FAbeta-B substrate; Insulin-degrading enzyme (Homo sapiens), P14735; FAbeta-B cleavage; 0% vehicle, 100% cell-free pure enzyme wells; 340,000 compounds, 0.073% hits; activation, % at 5.96 µM;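 active means activation above the mean of all tested compounds plus 3 SD, set per screening campaign, cut at about 17% in these data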
# HNF4A DNA FP: change in binding of human HNF4A to DNA, primary screen, biochemical, fluorescence polarization, FITC-DNA; Hepatocyte nuclear factor 4-alpha (Homo sapiens), P41235; 1 h; activity change, % at 10 µM; 360,000 compounds, 0.3% hits; AID 1224865, 2016; in the data active means activity change above about 30%, passing the limit was not always enough
# CSN deneddyl inh: inhibitors of CSN-mediated cullin deneddylation, primary screen, biochemical, fluorescence polarization, uHTS | COP9 signalosome complex subunit 5 (Homo sapiens), Q92905 | Purified CSN, SCF-Nedd8-OG deneddylation | inhibition, % at 12.5 µM | 360,000 compounds, 0.38% hits | AID 651999, 2013;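 active means pattern-corrected inhibition above about 35%, with an unprinted fluorescence ratio check between 0.5 and 1.5, limit read from the data, passing the limit was not always enough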
# Target sequence (Q92905 whole entry, looked up, one chain of several): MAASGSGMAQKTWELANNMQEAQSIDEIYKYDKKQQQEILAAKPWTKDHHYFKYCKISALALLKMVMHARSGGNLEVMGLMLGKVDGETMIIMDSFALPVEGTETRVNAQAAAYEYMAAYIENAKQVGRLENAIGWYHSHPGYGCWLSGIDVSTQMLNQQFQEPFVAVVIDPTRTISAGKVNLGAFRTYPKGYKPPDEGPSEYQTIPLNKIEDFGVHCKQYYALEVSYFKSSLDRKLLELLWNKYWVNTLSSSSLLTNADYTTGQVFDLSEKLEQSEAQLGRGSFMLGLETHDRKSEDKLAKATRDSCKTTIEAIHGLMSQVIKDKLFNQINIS
#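 Assay system: Purified human Csn5 enzyme expressed in HEK293T cells | Amount: Enzyme 0.24 nM | Measured by: Fluorescence polarization readout | Medium: Tris/NaCl/DTT buffer, pH 7.5 | Compound dosing: One concentration, 12.5 µM, 0.25% DMSO | Times: 90 min incubation of compound, enzyme and substrate at room temperature | Control set: no-enzyme wells high, enzyme-with-substrate wells low | Read-out: % inhibition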
# IDE cell inh cf: human IDE inhibitors in live cells, confirmation, fluorescence polarization, HEK cells, FAbetaB substrate. shares compounds with IDE cell inh. FAbetaB cleavage. inhibition, % at 5.59 µM. 1,200 compounds, 51% hits. AID 435028, 2010;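 active means mean inhibition across triplicate wells above the cutoff set by the earlier primary insulin-degrading enzyme screen, cut at about 16% in these data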
# HEK293 tox: cytotoxicity in HEK cells, cytotoxicity control for IDE inhibitor project, cell-based, luminescence; shares compounds with IDE cell inh; HEK293 cytotoxicity, ATP luminescence; inhibition, % at 5.59 µM; 1,200 compounds, 28% hits; AID 449730, 2010; in the data active means inhibition above about 22%
# A number is an active result; n = inactive; x = no result given.
SMILES,IDE cell inh,Rpn11 block,TPT1 inh,IDE cell activ,HNF4A DNA FP,CSN deneddyl inh,IDE cell inh cf,HEK293 tox
CCN(CC)C(=O)Cn1cc(C(=O)C(=O)N2CC=C(c3ccccc3)CC2)c2ccccc21,18.9,n,n,n,n,n,20.6,n
Cc1cccc(Nc2cnn(C34CC5CC(CC(CC(=O)O)(C5)C3)C4)c(=O)c2Cl)c1,20.6,n,n,n,n,n,n,n
Cc1cc(C)cc(Nc2cnn(C34CC5CC(CC(CC(=O)O)(C5)C3)C4)c(=O)c2Cl)c1,31.5,n,n,n,n,n,18.4,n
COc1ccc(S(=O)(=O)Nc2ccc(N3CCOCC3)nc2)cc1,n,n,n,n,n,n,x,x
O=C(N[C@@H]1c2ccccc2CC[C@@H]1OCc1ccccc1)c1ccc(-c2ccccc2)cc1,x,n,x,n,n,n,x,x
O=C(O)CSCC(=O)N1CCN(c2ccnc3cc(Cl)ccc23)CC1,29.8,n,n,n,n,n,n,n
Clc1ccc2[nH]c3c(N4CCC5(CC4)OCCO5)ncnc3c2c1,22,x,n,x,x,x,n,60
CC(=O)N1C[C@H]2CON(C)[C@H]2C[C@H]1c1cccc(-c2cc(Cl)cc(Cl)c2)c1,x,n,x,x,n,n,x,x
C/C(=N\Nc1ncnc2sc(C)c(C)c12)c1ccccn1,47.8,n,n,n,n,n,35.7,118.2
Cc1cccc(Cl)c1NC(=O)N1CCN(c2ccnc3cc(Cl)ccc23)CC1,23.8,n,n,n,n,n,n,n
COc1ccc(/C=C2/C(=O)N(c3ccccc3)N=C2C)cc1,n,n,n,x,n,n,x,x
CC(C)N1C(=O)c2ccccc2NC(=O)C1C(=O)NCc1ccccc1 (stereo not given),x,x,x,x,n,n,x,x
C=CCN(C(=O)CSc1nc2[nH]ncc2c(=O)n1-c1ccccc1OC)c1ccccc1,17.7,n,n,n,n,n,n,n
CCOC(=O)c1c(SCC(=O)Nc2nccs2)nc(C)c(C)c1C,x,n,x,n,n,n,x,x
Cc1cccc(C(=O)Nc2ccc(C(=O)/C=C/c3cccnc3)cc2)c1,20,n,n,n,n,n,n,71
CCCCNC(=O)N1CCN(c2ccnc3cc(Cl)ccc23)CC1,18.5,n,n,n,n,n,n,n
CN(C)c1cc[n+](CC(=O)c2ccc(-c3ccccc3)cc2)cc1,22,n,n,n,n,n,23,83
Cc1ccc2c(c1)[C@@H]1[C@H](CO2)[C@H](c2ccccc2)[C@@]2(C)C(=O)N[C@H](C)C(=O)N12,n,n,x,n,n,n,x,x
CC1(C(=O)NS(=O)(=O)C2CC2)CCCN(C(=O)c2ccccc2OC(F)(F)F)C1 (stereo not given),x,n,x,x,n,n,x,x
Clc1ccc(C[n+]2csc3ccccc32)cc1,20,n,n,n,n,n,n,n
Cc1[nH]n(-c2ccc(Cl)cc2)c(=O)c1C=NC12CN3CN(CN(C3)C1)C2,n,n,n,n,n,n,x,x
CN(C(=O)CSc1nnc(COc2ccccc2F)n1N)C1CCS(=O)(=O)C1 (stereo not given),n,n,n,n,n,n,x,x
O=C(Nc1ccc(C(=O)OC[C@@H]2CCCN3CCCC[C@H]23)cc1)c1cccc(Br)c1,32,n,n,n,n,n,n,n
O=C(O)c1cc(N/N=C/c2cccc3ccccc23)ccc1Cl,n,n,n,n,n,n,x,x
CCc1nc2ccc(C(=O)N(C)Cc3ccccc3)cn2c1N(CC)Cc1cccc(Br)c1,x,n,x,x,n,n,x,x
CC(=O)c1ccc(Nc2cnn(C34CC5CC(CC(CC(=O)O)(C5)C3)C4)c(=O)c2Cl)cc1,n,n,n,n,n,n,x,x
Cn1ccc2c(N3c4ccccc4CCc4ccccc43)cc3c(c21)C1CCC3C1 (stereo not given),x,n,x,x,n,n,x,x
